Consider 14 compounds from PubChem BioAssay.

Active and inactive are the calls of the source.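 How the source made its calls, unless noted: active means fluorescence slope after compound addition differing from the mean of all tested samples at 99.7% confidence, mostly higher but some lower; inactive means the rest.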

Experiment [1] can be described thus: inhibitors of TNFa-induced NFkB p65 translocation, primary screen, imaging, HUVEC, MLSMR starter and 10KST1 sets (AID 438;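 active means inhibition above 20% together with a positive visual image hit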;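 further: compound added about 3h40 before a 20 min TNFalpha stimulation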;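 on inhibition: signal is the nuclear over cytoplasmic p65 intensity ratio per well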). As to conditions: HUVEC TNFa-induced p65 nuclear translocation; cell count: measured here: nuclei count (cytotoxicity indicator), at 2.08 µM; inhibition: at 2 µM, stronger effect = higher value, 0% TNFa-plus-vehicle, 100% no-TNFa wells.
Experiment [2] is described as follows: inhibitors of mutant huntingtin aggregation, primary screen, imaging, exon1htt(103Q)mCFP cells, high-content imaging (AID 483;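 active means visual image review flags a hit and inhibition of aggregation exceeds 20%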;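 further: compound exposure lasted 3 days before fixation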;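 on nuclei count: percent of the per-plate median nuclei count of sample wells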). As to conditions: exon1htt(103Q)mCFP cell line, aggregate imaging, at 2 µM; inhibition of aggregation: stronger effect = higher value; nuclei count: measured here: cell count, toxicity.
A short description of experiment [3]: inhibitors of E-selectin induction by TNFa, primary screen, imaging, HUVEC, immunofluorescence, MLSMR starter and 10KST1 sets (AID 487;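 active means visually confirmed hit in the image check and inhibition above 20%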;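 on inhibition: signal is fraction of cell area covered by stained E-selectin grains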;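 on nuclei count: 100% = median nuclei count of all wells on the same plate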). The following applies: HUVEC TNFalpha-induced E-selectin immunofluorescence imaging, at 2 µM; inhibition: stronger effect = higher value; nuclei count: measured here: cell number, toxicity.
Experiment [4] has as its target Voltage-gated potassium channel subunit beta-2 (Rattus norvegicus) (UniProt P62483). Kind of experiment: KvBeta enzyme negative modulators, primary screen, biochemical, NADPH fluorescence (AID 622;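 active means fluorescence slope higher than the sample average by over 3 SD, cut at about -0.22 in these data, passing the limit was not always enough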;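 further: slope of raw intensity against log time taken from 70 to 1610 s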). As to conditions: recombinant KvBeta, 4-cyanobenzaldehyde reduction, at 10 µM, stronger effect = higher value.
For experiment [5] the target is unchanged. As to the kind of experiment: KvBeta positive modulators, primary screen, biochemical, NADPH fluorescence (AID 623;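 active means NADPH fluorescence slope more negative than the mean of all samples by about 3 SD, 99.7% confidence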;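 further: fluorescence intensity change per second fitted from 20 to 320 s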). The following applies: Recombinant KvBeta, NADPH fluorescence decrease slope, 10 min; at 10 µM; stronger effect = lower value.
The target in experiment [6] is Muscarinic acetylcholine receptor M4 (Homo sapiens) (UniProt P08173). Kind of experiment: compounds altering M4/GIRK thallium flux, either direction, primary screen, M4 allosteric agonist project, cell-based, HEK293 M4/GIRK, BTC-AM (AID 625).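 Further: thallium influx through GIRK channels coupled to M4 in HEK293 cells with BTC-AM dye.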 As to conditions: at 10 µM, actives lie on both sides. In a few lines:
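Material: HEK293 cells with M4 receptor and GIRK channels; Times: cells overnight at 37 °C, BTC-AM loading 1 h, reads 2 min total; Technique: kinetic BTC-AM fluorescence sampled at 1 Hz, 10 s pre-addition baseline; Read-out basis: slope over 15–24 s of trace normalized to starting intensity; Controls: carbachol positive, DMSO negative.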

Experiment [7] can be described thus: inhibitors of Sendai virus-induced IRF3 signaling, primary screen, TLR/RLR signaling modifier project, cell-based, Sendai virus stimulus, luciferase, 10K MLSCN set (AID 602276;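 active means inhibition at or above 50% at 10 µM; inactive means inhibition below 50%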;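 further: firefly luciferase from ISG56 promoter only with Renilla not read in this screen; 0% = Sendai virus plus DMSO and 100% = medium plus DMSO without virus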). The following applies: HEK293 RL24 IRF3 luciferase reporter, at 10 µM, stronger effect = higher value. (In general: Reporter assays use an easily measured gene product as a stand-in for the process of interest.)

A short description of experiment [8]: inhibitors of poly I:C-induced TLR3 signaling, primary screen, cell-based, poly I:C stimulus, luciferase, 10K MLSCN set (AID 602277;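 active means inhibition of the reporter signal at or above 50%; inactive means inhibition below 50%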). The following applies: HEK293-TLR3 RL24 IRF3 luciferase reporter, at 10 µM, stronger effect = higher value.

Muscarinic acetylcholine receptor M4 (Homo sapiens), sequence (P08173 whole entry, looked up): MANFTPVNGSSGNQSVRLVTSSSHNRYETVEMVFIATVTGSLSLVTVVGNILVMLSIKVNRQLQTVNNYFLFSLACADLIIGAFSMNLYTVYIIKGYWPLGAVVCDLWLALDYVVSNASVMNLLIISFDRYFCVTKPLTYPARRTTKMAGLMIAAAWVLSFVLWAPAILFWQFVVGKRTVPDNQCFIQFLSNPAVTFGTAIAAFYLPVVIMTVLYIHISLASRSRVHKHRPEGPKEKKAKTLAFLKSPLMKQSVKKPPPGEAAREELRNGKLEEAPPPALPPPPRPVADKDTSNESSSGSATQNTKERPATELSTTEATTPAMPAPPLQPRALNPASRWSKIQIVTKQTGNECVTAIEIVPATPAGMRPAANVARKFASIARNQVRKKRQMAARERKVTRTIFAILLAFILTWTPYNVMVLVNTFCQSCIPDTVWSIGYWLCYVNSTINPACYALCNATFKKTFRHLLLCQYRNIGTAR
Voltage-gated potassium channel subunit beta-2 (Rattus norvegicus), sequence (P62483 whole entry, looked up): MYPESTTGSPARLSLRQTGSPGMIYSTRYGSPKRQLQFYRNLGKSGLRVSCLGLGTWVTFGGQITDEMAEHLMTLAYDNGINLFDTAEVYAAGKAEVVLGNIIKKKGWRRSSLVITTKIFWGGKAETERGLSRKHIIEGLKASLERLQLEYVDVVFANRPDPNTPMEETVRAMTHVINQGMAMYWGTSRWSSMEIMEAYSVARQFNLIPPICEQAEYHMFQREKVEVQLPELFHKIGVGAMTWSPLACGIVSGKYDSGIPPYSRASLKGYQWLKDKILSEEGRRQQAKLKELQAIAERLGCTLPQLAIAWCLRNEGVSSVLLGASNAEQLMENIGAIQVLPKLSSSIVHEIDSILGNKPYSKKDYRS

Broadly, the inhibition is the change of the read-out against control, counted positive when it falls. As for `Cc1ccc(Oc2ccc(-c3nc(N)nc(N)n3)cc2)cc1`, the cell count in experiment [1] is 366. Also, the inhibition was -6% (inactive) in experiment [1], -62.6% (inactive) in experiment [3], 7.07% (inactive) in experiment [7] and 11.6% (inactive) in experiment [8]. Also, the inhibition of aggregation in experiment [2] was 9% (inactive). Besides, the values for the nuclei count in experiment [2] and in experiment [3] were 105% and 125%, respectively. The fluorescence slope in experiment [4] was -0.547 (inactive); in experiment [6] it was 0.00425 (inactive). Also, the NADPH fluorescence slope in experiment [5] was -2.9e-05 (inactive).

Regarding `Cc1ccc(-c2nnc3ccc(SCC(=O)NCc4ccco4)nn23)cc1`, the cell count in experiment [1] worked out at 421. In addition, the inhibition in experiment [1] was 0.7% (inactive); in experiment [3], 17.1% (inactive); in experiment [7], 4.93% (inactive); in experiment [8], 7.2% (inactive). Further, the inhibition of aggregation in experiment [2] was 0.7% (inactive). Moreover, the values for the nuclei count in experiment [2] and in experiment [3] were 117% and 99.7%, respectively. For the same compound, the fluorescence slope was -0.234 (inactive) in experiment [4] and 0.00584 (inactive) in experiment [6]. In addition, the NADPH fluorescence slope in experiment [5] is -7.9e-06 (inactive).

As to `c1c2c(cc3sc(N4CCCCC4)nc13)OCCO2`, the cell count in experiment [1] turned out to be 266. Moreover, the inhibition is -5.8% (inactive) in experiment [1], 2.1% (inactive) in experiment [3], -0.203% (inactive) in experiment [7] and -45.7% (inactive) in experiment [8]. For the same compound, the inhibition of aggregation in experiment [2] is 14.4% (inactive). The nuclei count in experiment [2] is 87.6%; in experiment [3], 88.9%. The fluorescence slope is -0.54 (inactive) in experiment [4] and 0.00468 (inactive) in experiment [6]. For the same compound, the NADPH fluorescence slope in experiment [5] was -9.8e-06 (inactive).

With `O=S(=O)(NCCc1ccccc1F)c1cccc(S(=O)(=O)N2CCOCC2)c1`, in experiment [1], the cell count was 434. Further, the inhibition in experiment [1] was 5.7% (inactive); in experiment [3], -14.8% (inactive); in experiment [7], 9.49% (inactive); in experiment [8] it was 13% (inactive). Further, the inhibition of aggregation in experiment [2] is 6.4% (inactive). Moreover, the nuclei count turned out to be 105% in experiment [2] and 110% in experiment [3]. Moreover, the values for the fluorescence slope in experiment [4] and in experiment [6] were -0.584 (inactive) and 0.00428 (inactive), respectively. In experiment [5], the NADPH fluorescence slope was 1.5e-06 (inactive).

Take `CCN1CCN(C(=O)c2ccc3c(=O)n(CCC4=CCCCC4)c(=O)[nH]c3c2)CC1`: the cell count in experiment [1] was 465. The inhibition is 3.4% (inactive) in experiment [1], -29.3% (inactive) in experiment [3], -36.8% (inactive) in experiment [7] and -73.5% (inactive) in experiment [8]. Moreover, the inhibition of aggregation in experiment [2] is -14% (inactive). Besides, the nuclei count in experiment [2] was determined as 95.8%; in experiment [3] it was 114%. Further, the figures for the fluorescence slope in experiment [4] and in experiment [6] were -0.576 (inactive) and 0.00535 (inactive), respectively. Moreover, the NADPH fluorescence slope in experiment [5] is -7.8e-05 (inactive).

`CCc1ccc(NS(=O)(=O)c2cccs2)cc1`: in experiment [1], the cell count came to 421. Also, the inhibition in experiment [1] is 4.3% (inactive); in experiment [3], -82% (inactive); in experiment [7], -6.86% (inactive); in experiment [8], -9.13% (inactive). Besides, in experiment [2], the inhibition of aggregation is -18.3% (inactive). Moreover, the nuclei count was 105% in experiment [2] and 109% in experiment [3]. Further, the fluorescence slope in experiment [4] was -0.634 (inactive); in experiment [6], 0.00357 (inactive). Besides, the NADPH fluorescence slope in experiment [5] is 3e-06 (inactive).

With `CCN(CC)C(=O)C1=C(C)NC(=O)NC1c1c(F)cccc1Cl` (centres undefined), the cell count in experiment [1] worked out at 410. For the same compound, the inhibition in experiment [1] was -7.5% (inactive); in experiment [3] it was -73.9% (inactive); in experiment [7] it was 7.67% (inactive); in experiment [8], 10.6% (inactive). In experiment [2], the inhibition of aggregation is -3.7% (inactive). The nuclei count in experiment [2] came to 116%; in experiment [3], 122%. Moreover, the fluorescence slope in experiment [4] is -0.521 (inactive); in experiment [6] it was 0.00392 (inactive). Also, the NADPH fluorescence slope in experiment [5] is -0.000194 (inactive).

Regarding `COc1cc(OC)cc(-c2nnc(Nc3nc4c(F)cccc4s3)o2)c1`, the cell count in experiment [1] came to 345. The inhibition in experiment [1] is -3.8% (inactive); in experiment [3] it was 28.3% (inactive); in experiment [7], 17.6% (inactive); in experiment [8], 12.9% (inactive). For the same compound, the inhibition of aggregation in experiment [2] was 12% (inactive). Further, the nuclei count turned out to be 84.3% in experiment [2] and 92.1% in experiment [3]. Besides, the fluorescence slope in experiment [4] is -0.336 (inactive); in experiment [6] it was 0.0196 (active). For the same compound, in experiment [5], the NADPH fluorescence slope is 7e-05 (inactive).

As for `O=C(NCc1ccco1)C1CC(=O)N(c2ccc(F)cc2)C1` (centres undefined), the cell count in experiment [1] was 375. In addition, the inhibition in experiment [1] was 3.6% (inactive); in experiment [3], -34.5% (inactive); in experiment [7], 3.07% (inactive); in experiment [8], 12% (inactive). Further, the inhibition of aggregation in experiment [2] is -0.9% (inactive). Also, the figures for the nuclei count in experiment [2] and in experiment [3] were 97.4% and 124%, respectively. Further, the values for the fluorescence slope in experiment [4] and in experiment [6] were -0.593 (inactive) and 0.00568 (inactive), respectively. For the same compound, the NADPH fluorescence slope in experiment [5] was -2e-05 (inactive).

As to `COc1ccccc1OC(=O)c1ccc(SC)cc1OC`, the cell count in experiment [1] was determined as 384. Besides, the inhibition in experiment [1] is -15.2% (inactive); in experiment [3], 7.8% (inactive); in experiment [7], -1.26% (inactive); in experiment [8], 2.42% (inactive). The inhibition of aggregation in experiment [2] is 6.6% (inactive). The figures for the nuclei count in experiment [2] and in experiment [3] were 99.3% and 116%, respectively. In addition, the values for the fluorescence slope in experiment [4] and in experiment [6] were -0.57 (inactive) and 0.00466 (inactive), respectively. Also, the NADPH fluorescence slope in experiment [5] was -2.8e-05 (inactive).

Regarding `CCn1c(=O)cc(OCC(=O)NCCCN2CC(C)CC(C)C2)c2ccccc21` (centres undefined), in experiment [1], the cell count worked out at 395. Also, the inhibition in experiment [1] is -5.5% (inactive); in experiment [3] it was -25% (inactive); in experiment [7] it was 69.4% (active); in experiment [8], 55.8% (active). Moreover, the inhibition of aggregation in experiment [2] is -18.3% (inactive). The nuclei count in experiment [2] was 111%; in experiment [3], 123%. The fluorescence slope in experiment [4] was -0.511 (inactive); in experiment [6], 0.00485 (inactive). Besides, the NADPH fluorescence slope in experiment [5] was -0.000129 (inactive).

Turning to `CCOC(=O)c1ccc(Oc2nc(NC)nc(OC)n2)cc1`, in experiment [1], the cell count came to 635. The inhibition in experiment [1] was 6.8% (inactive); in experiment [3], -41.5% (inactive); in experiment [7], -7.27% (inactive); in experiment [8] it was 18.3% (inactive). Also, the inhibition of aggregation in experiment [2] was -13.2% (inactive). Also, the nuclei count in experiment [2] is 98.2%; in experiment [3] it was 110%. For the same compound, the fluorescence slope was -0.295 (inactive) in experiment [4] and 0.00677 (inactive) in experiment [6]. The NADPH fluorescence slope in experiment [5] is -1.6e-06 (inactive).

On to `Cc1cccc(OCC(=O)N2CCC(c3ccccc3)C2)c1` (centres undefined), for which, in experiment [1], the cell count was found to be 380. The inhibition in experiment [1] was 4.3% (inactive); in experiment [3], -6.3% (inactive); in experiment [7] it was -65.5% (inactive); in experiment [8], -177% (inactive). Besides, the inhibition of aggregation in experiment [2] was -13.6% (inactive). In addition, the values for the nuclei count in experiment [2] and in experiment [3] were 101% and 115%, respectively. The fluorescence slope in experiment [4] is -0.426 (inactive); in experiment [6], 0.0091 (inactive). Moreover, in experiment [5], the NADPH fluorescence slope is 1.1e-05 (inactive).

For the compound `N#CC1=C(N)Oc2n[nH]c(-c3cccs3)c2C1c1cccs1` (centres undefined), the cell count in experiment [1] was 562. Further, the inhibition in experiment [1] is -15.3% (inactive); in experiment [3], -80.1% (inactive); in experiment [7] it was 13.4% (inactive); in experiment [8], 17.8% (inactive). Further, in experiment [2], the inhibition of aggregation was 4.7% (inactive). Also, the nuclei count came out at 99.1% in experiment [2] and 113% in experiment [3]. In addition, the fluorescence slope in experiment [4] is -0.396 (inactive); in experiment [6], 0.00605 (inactive). In addition, the NADPH fluorescence slope in experiment [5] is -1.8e-05 (inactive).
